According to ChEMBL document CHEMBL3526035, “Role of the intestinal peptide transporter PEPT1 in oseltamivir absorption: in vitro and in vivo studies” (Drug Metab Dispos, 2012):

Assays:
[1] = AUC(0 to infinity) in adult fasted Sprague-Dawley rat at 30 mg/kg, po administered as solution in bovine milk by HPLC-tandem mass spectrometry; format: ADME, organism-based; parameters: time infinity, dose 30 mg/kg, route oral; settings: in vivo
Summary of the method: (§1)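 Adult male Sprague-Dawley rats (243-283 g), jugular-cannulated, fasted from 6 h before dosing through the 6-h study. Given 30 mg/kg orally (free base) at 10 ml/kg, n=3/group. Blood sampled at 0.25-6 h into K2EDTA with dichlorvos esterase inhibitor. Plasma assayed by LC-MS/MS (0.1-500 μg/l). Noncompartmental analysis: linear-trapezoid AUC; infinity extrapolation via log-linear terminal λz.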

[2] = AUC(0 to 5 hrs) in juvenile breast-fed Sprague-Dawley rat at 30 mg/kg, po administered as water solution by HPLC-tandem mass spectrometry; format: ADME, organism-based; parameters: time < 5 hr, dose 30 mg/kg, route oral; settings: plasma
Summary of the method: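 7-day-old Sprague-Dawley pups (9.7-18.9 g, both sexes), 15 per group. Given 30 mg/kg by oral gavage (10 ml/kg); breast-fed pups stayed with dams, fasted pups were removed 8 h before dosing. Blood taken by cardiac puncture under isoflurane at 0.25, 0.5, 1, 2 and 5 h, n=3 per time point (composite design). Dichlorvos-treated plasma assayed by LC-MS/MS; AUC0-5h by noncompartmental analysis.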

[3] = Cmax in healthy human at 150 mg, po administered as single dose by HPLC-tandem mass spectrometry under fasting conditions; format: ADME, organism-based; parameters: dose 150 mg, route oral; settings: in vivo
Summary of the method: (§2)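 Open-label crossover in 18 healthy volunteers (9 male, 9 female, mean age 26). Each received marketed oseltamivir 150 mg orally, once fasted from midnight and once after a high-fat, high-calorie breakfast, with a 7-10 day washout. Plasma and urine collected over 0-72 h and analysed by HPLC-MS/MS. AUC and Cmax compared after log transformation.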

[4] = AUC(0 to 24 hrs) in healthy human at 150 mg, po administered as single dose by HPLC-tandem mass spectrometry under fed conditions; format: ADME, organism-based; parameters: time < 24 hr, dose 150 mg, route oral; settings: plasma; summary of the method: as §2
[5] = AUC(0 to 6 hrs) in adult fasted Sprague-Dawley rat at 30 mg/kg, po administered as 125 mM aqueous Gly-Sar solution by HPLC-tandem mass spectrometry; format: ADME, organism-based; parameters: time < 6 hr, dose 30 mg/kg, route oral; settings: plasma; summary of the method: as §1
[6] = Drug uptake in CHOK1 cells at 100 uM after 10 mins by HPLC coupled with radiodetection analysis in presence of PEPT1 inhibitor cefadroxil; format: ADME, cell-based, Cricetulus griseus; settings: chinese hamster, cho-k1, 10 min
Summary of the method: (§3)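 CHO-K1 cells held in KH buffer at pH 6. Incubated 10 min with [14C]oseltamivir at 100 μM, either with 20 mM Trp-Gly, valacyclovir or cefadroxil, or at 4°C (on ice) against 37°C. Quenched with ice-cold PBS-0.2% BSA, washed, lysed in 1% Triton X-100 at 60°C. Lysate counted by scintillation and normalised to BCA protein. Three experiments, each point in triplicate.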

[7] = Drug uptake in CHOK1 cells expressing human PEPT1 at 100 uM at pH 4 to 8 after 10 mins by HPLC coupled with radiodetection analysis; format: ADME, cell-based, Cricetulus griseus; settings: chinese hamster, cho-k1, pH 4, 10 min
Summary of the method: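 pH series from 4 to 8: CHO-PEPT1 and CHO-K1 cells were exposed to 100 µM [14C]oseltamivir (or 2 µM [3H]Gly-Sar) in KH/MES buffer, with pH readjusted after substrate addition, for 10 min at 37°C. Then quench in ice-cold PBS-BSA, Triton X-100 lysis and scintillation counting normalized to protein. Three independent experiments.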

[8] = Drug uptake in CHOK1 cells at 100 uM after 10 mins by HPLC coupled with radiodetection analysis in presence of PEPT1 inhibitor valacyclovir; format: ADME, cell-based, Cricetulus griseus; settings: chinese hamster, cho-k1, 10 min; summary of the method: as §3
[9] = Drug uptake in CHOK1 cells expressing human PEPT1 at 100 uM after 10 mins by HPLC coupled with radiodetection analysis in presence of PEPT1 inhibitor cefadroxil; format: ADME, cell-based, Cricetulus griseus; settings: chinese hamster, cho-k1, 10 min
Summary of the method: (§4)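 CHO-PEPT1 and parental CHO-K1 cells were washed in KH/MES buffer, then incubated 10 min at 37°C, pH 6, with 100 µM [14C]oseltamivir alone or with 20 mM of the inhibitor. The pH was readjusted after additions. Uptake was quenched with ice-cold PBS-BSA and cells were washed and lysed in 1% Triton X-100. Lysate radioactivity was normalized to BCA protein. Three experiments on separate days, triplicate wells.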

[10] = Drug uptake in CHOK1 cells at 100 uM at pH 4 to 8 after 10 mins by HPLC coupled with radiodetection analysis; format: ADME, cell-based, Cricetulus griseus; settings: chinese hamster, cho-k1, pH 4, 10 min
Summary of the method: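 [14C]oseltamivir at 100 μM incubated with CHO-K1 cells for 10 min at 37°C in KH buffer over pH 4-8, with pH readjusted after compound addition. Washed cells were lysed in Triton X-100, radioactivity counted and normalised to protein. Three independent experiments, each run in triplicate.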

[11] = Drug uptake in CHOK1 cells at 100 uM at 4 degC after 10 mins by HPLC coupled with radiodetection analysis; format: ADME, cell-based, Cricetulus griseus; settings: chinese hamster, cho-k1, 10 min; summary of the method: as §3
[12] = Drug uptake in CHOK1 cells at 100 uM after 10 mins by HPLC coupled with radiodetection analysis in presence of PEPT1 inhibitor Trp-Gly; format: ADME, cell-based, Cricetulus griseus; settings: chinese hamster, cho-k1, 10 min; summary of the method: as §3
[13] = Drug uptake in CHOK1 cells expressing human PEPT1 at 100 uM after 10 mins by HPLC coupled with radiodetection analysis in presence of PEPT1 inhibitor Trp-Gly; format: ADME, cell-based, Cricetulus griseus; settings: chinese hamster, cho-k1, 10 min; summary of the method: as §4
[14] = Drug uptake in CHOK1 cells expressing human PEPT1 at 100 uM after 10 mins by HPLC coupled with radiodetection analysis in presence of PEPT1 inhibitor valacyclovir; format: ADME, cell-based, Cricetulus griseus; settings: chinese hamster, cho-k1, 10 min; summary of the method: as §4
[15] = Drug uptake in CHOK1 cells expressing human PEPT1 at 100 uM at 4 degC after 10 mins by HPLC coupled with radiodetection analysis; format: ADME, cell-based, Cricetulus griseus; settings: chinese hamster, cho-k1, 10 min
Summary of the method: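 100 µM [14C]oseltamivir was incubated with CHO-PEPT1 and CHO-K1 cells for 10 min in KH/MES buffer pH 6, on ice (4°C) or on a 37°C block. Uptake was stopped with ice-cold PBS-BSA, cells were washed and lysed in Triton X-100, and radioactivity was counted per mg protein (BCA). Three independent experiments.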

AUC(0-inf) [1] [ng·h/mL] | AUC(0-t) at 5 h [2] [ng·h/mL] | Cmax [3] [ng/mL] | AUC(0-t) at 24 h [4] [ng·h/mL] | AUC(0-t) at 6 h [5] [ng·h/mL] | Drug uptake [6] | Drug uptake [7] | Drug uptake [8] | Drug uptake [9] | Drug uptake [10] | Drug uptake [11] | Drug uptake [12] | Drug uptake [13] | Drug uptake [14] | Drug uptake [15] | Structure (SMILES)
6300 | 5070 | 551 | 5060 | 8350 | – | – | – | – | – | – | – | – | – | – | CCC(CC)O[C@@H]1C=C(C(=O)O)C[C@H](N)[C@H]1NC(C)=O [OSELTAMIVIR CARBOXYLATE]
3060 | 20300 | 124 | 280 | 3780 | Not Active | Active | Not Active | Not Active | Active | Not Active | Not Active | Not Active | Not Active | Not Active | CCOC(=O)C1=C[C@@H](OC(CC)CC)[C@H](NC(C)=O)[C@@H](N)C1 [OSELTAMIVIR]
